ChEMBL document CHEMBL4196081, “Synthesis and antimycobacterial activity of 1-(β-d-Ribofuranosyl)-4-coumarinyloxymethyl- / -coumarinyl-1,2,3-triazole” (Eur J Med Chem, 2018)
Converted amounts (≈) assume the structure as drawn. The source made the active and inactive calls. The rule behind the calls is not given here.

What was measured:
[1] = tested on: Mycobacterium tuberculosis; assay: Antimycobacterial activity against Mycobacterium tuberculosis H37Rv after 10 days by MABA; type: functional; conditions: 240 h
Procedure, shortened: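 MABA in 7H9 medium: log-phase culture passed through 8 µm filter, density set by OD600 and McFarland standards, 1 × 10^6 cells per well with drug dilutions; aerobic incubation 37 °C 10 days, then 0.02 % resazurin, overnight 37 °C. MIC = lowest concentration preventing blue-to-pink change. Triplicate; medium+inoculum and medium-only controls.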

[2] = tested on: Mycobacterium tuberculosis; assay: Antimycobacterial activity against MDR Mycobacterium tuberculosis isolate 591 after 15 days by MABA; type: functional; conditions: isolate 591, 360 h
Procedure, shortened: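 MABA in 7H9 medium on MDR clinical isolate 591: filtered single-cell suspension, 1 × 10^6 cells per well with drug dilutions, aerobic 37 °C; 0.02 % resazurin added on day 15, overnight 37 °C. MIC = lowest concentration preventing blue-to-pink change. Triplicate; medium+inoculum and medium-only controls.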

[3] = Cytotoxicity against human THP1 cells assessed as cell viability at 4.68 ug/ml after 48 hrs by MTT assay relative to control; type: cell-based; conditions: THP-1 cells, read-out: Activity
Procedure, shortened: (§1)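 THP-1 cells (human monocytic line) seeded at 10^4 per well and adhered with phorbol myristate acetate (20 ng/mL). Then given fresh RPMI with 10% foetal calf serum and 2 mM L-glutamine, plus compound by serial double dilution (4.68–150 µg/mL), with DMSO and no-DMSO controls. Incubated 24 or 48 h at 37 °C, 5% CO2. MTT added for 4 h, formazan dissolved in DMSO, A540 read, percentage survival calculated.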

THP-1 = assay: Cytotoxicity against human THP1 cells assessed as growth inhibition after 24 to 48 hrs by MTT assay; type: cell-based; procedure, shortened: as §1
[4] = Selectivity index, ratio of IC50 for cytotoxicity against human THP1 cells to MIC for Mycobacterium tuberculosis H37Rv; type: toxicity, cell-based; conditions: THP-1 cells, read-out: Selectivity Index
Procedure, shortened: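 THP-1 cells, 10^4/well, adhered with PMA 20 ng/mL, in RPMI with 10 % FCS and 2 mM L-glutamine; exposed to 4.68–150 µg/mL for 24 and 48 h at 37 °C, 5 % CO2; MTT 4 h, formazan in DMSO, A540. Index = THP-1 IC50 divided by H37Rv MABA MIC.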

[5] = Cytotoxicity against human THP1 cells assessed as cell viability at 4.68 ug/ml after 24 hrs by MTT assay relative to control; type: cell-based; conditions: THP-1 cells, read-out: Activity; procedure, shortened: as §1
[6] = Cytotoxicity against human THP1 cells assessed as cell viability at 9.36 ug/ml after 24 hrs by MTT assay relative to control; type: cell-based; conditions: THP-1 cells, read-out: Activity; procedure, shortened: as §1
[7] = Cytotoxicity against human THP1 cells assessed as cell viability at 9.36 ug/ml after 48 hrs by MTT assay relative to control; type: cell-based; conditions: THP-1 cells, read-out: Activity; procedure, shortened: as §1
[8] = Cytotoxicity against human THP1 cells assessed as cell viability at 18.72 ug/ml after 24 hrs by MTT assay relative to control; type: cell-based; conditions: THP-1 cells, read-out: Activity; procedure, shortened: as §1
[9] = Cytotoxicity against human THP1 cells assessed as cell viability at 18.72 ug/ml after 48 hrs by MTT assay relative to control; type: cell-based; conditions: THP-1 cells, read-out: Activity; procedure, shortened: as §1
[10] = Cytotoxicity against human THP1 cells assessed as cell viability at 37.48 ug/ml after 24 hrs by MTT assay relative to control; type: cell-based; conditions: THP-1 cells, read-out: Activity; procedure, shortened: as §1
[11] = Cytotoxicity against human THP1 cells assessed as cell viability at 37.48 ug/ml after 48 hrs by MTT assay relative to control; type: cell-based; conditions: THP-1 cells, read-out: Activity; procedure, shortened: as §1
[12] = Cytotoxicity against human THP1 cells assessed as cell viability at 75 ug/ml after 24 hrs by MTT assay relative to control; type: cell-based; conditions: THP-1 cells, read-out: Activity; procedure, shortened: as §1
[13] = Cytotoxicity against human THP1 cells assessed as cell viability at 75 ug/ml after 48 hrs by MTT assay relative to control; type: cell-based; conditions: THP-1 cells, read-out: Activity; procedure, shortened: as §1
[14] = Cytotoxicity against human THP1 cells assessed as cell viability at 150 ug/ml after 24 hrs by MTT assay relative to control; type: cell-based; conditions: THP-1 cells, read-out: Activity; procedure, shortened: as §1
[15] = Cytotoxicity against human THP1 cells assessed as cell viability at 150 ug/ml after 48 hrs by MTT assay relative to control; type: cell-based; conditions: THP-1 cells, read-out: Activity; procedure, shortened: as §1
[16] = tested on: Mycobacterium tuberculosis; assay: Bactericidal activity against Mycobacterium tuberculosis H37Rv after 4 weeks by MABA; type: functional; conditions: 672 h
[17] = tested on: Mycobacterium tuberculosis; assay: Ratio of MBC to MIC for Mycobacterium tuberculosis H37Rv; type: functional
[18] = target: DNA gyrase subunit B (Escherichia coli) (UniProt P0AES6); assay: Inhibition of Escherichia coli DNA gyrase-B at 0.66 to 100 uM using relaxed pUC19 DNA as substrate after 1 hr by bromophenol blue dye based agarose gel electrophoresis method
Procedure, shortened: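 E. coli DNA gyrase, 1 unit, with 0.3 µg relaxed pUC19 plasmid in 1X gyrase assay buffer. Compound added as 0.2 µL from 100 µM stock; ciprofloxacin positive control, DMSO solvent control. Incubated 37 °C for 1 h, stopped with 50% glycerol/0.25% bromophenol blue. Run on 1% agarose in 0.5X TBE pH 8.3, 16 h at 30 mA, ethidium bromide stained, UV visualised for supercoiling.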

Row | SMILES | MIC [1] [µM] | MIC [2] [µM] | MBC [16] [µM] | Ratio [17] | other results
1 | CO[C@H]1/C=C/O[C@@]2(C)Oc3c(C)c(O)c4c(O)c(c(/C=N/N5CCN(C)CC5)c(O)c4c3C2=O)NC(=O)/C(C)=C\C=C\[C@H](C)[C@H](O)[C@@H](C)[C@@H](O)[C@@H](C)[C@H](OC(C)=O)[C@@H]1C [RIFAMPIN] | 0.02 (≈ 0.0165 µg/mL) | 152 (≈ 125 µg/mL) | – | – | –
2 | [H]/N=C(/N)N[C@H]1[C@H](O)[C@@H](O)[C@H](O[C@@H]2O[C@@H](C)[C@](O)(C=O)[C@H]2O[C@@H]2O[C@@H](CO)[C@H](O)[C@@H](O)[C@@H]2NC)[C@@H](N/C(N)=N\[H])[C@@H]1O [STREPTOMYCIN] | 0.43 (≈ 0.25 µg/mL) | 69 (≈ 40.1 µg/mL) | – | – | viability at 48 h, 4.68 ug/ml [3]: 90%; IC50 (THP-1): > 258 µM; selectivity ratio [4]: 600; viability at 24 h, 4.68 ug/ml [5]: 100%; viability at 24 h, 9.36 ug/ml [6]: 99%; viability at 48 h, 9.36 ug/ml [7]: 86%; viability at 24 h, 18.72 ug/ml [8]: 98%; viability at 48 h, 18.72 ug/ml [9]: 84%; viability at 24 h, 37.48 ug/ml [10]: 89%; viability at 48 h, 37.48 ug/ml [11]: 77%; viability at 24 h, 75 ug/ml [12]: 80%; viability at 48 h, 75 ug/ml [13]: 69%; viability at 24 h, 150 ug/ml [14]: 75%; viability at 48 h, 150 ug/ml [15]: 55%
3 | Cc1cc(=O)oc2cc(-c3cn([C@@H]4O[C@H](COC(=O)c5ccccc5)[C@@H](OC(=O)c5ccccc5)[C@H]4OC(=O)c4ccccc4)nn3)ccc12 | 11.9 (≈ 7.99 µg/mL) | 29.8 (≈ 20 µg/mL) | 26.8 (≈ 18 µg/mL) | 2.25 | –
4 | O=c1ccc2ccc(-c3cn([C@@H]4O[C@H](CO)[C@@H](O)[C@H]4O)nn3)cc2o1 | 28.9 (≈ 9.98 µg/mL) | 28.9 (≈ 9.98 µg/mL) | 46.3 (≈ 16 µg/mL) | 1.6 | –
5 | Cc1cc(=O)oc2cc(-c3cn([C@@H]4O[C@H](CO)[C@@H](O)[C@H]4O)nn3)c(Cl)cc12 | 30.5 (≈ 12 µg/mL) | 25.4 (≈ 10 µg/mL) | – | – | –
6 | O=C(O)c1cn(C2CC2)c2cc(N3CCNCC3)c(F)cc2c1=O | – | – | – | – | inhibition [18]: Active
7 | CC[C@@H](CO)NCCN[C@@H](CC)CO [ETHAMBUTOL] | 9.7 (≈ 1.98 µg/mL) | 73.4 (≈ 15 µg/mL) | – | – | –
8 | O=C(OC[C@H]1O[C@@H](n2cc(COc3ccc4ccc(=O)oc4c3)nn2)[C@H](OC(=O)c2ccccc2)[C@@H]1OC(=O)c1ccccc1)c1ccccc1 | 11.6 (≈ 7.98 µg/mL) | 14.5 (≈ 9.97 µg/mL) | 26.2 (≈ 18 µg/mL) | 2.25 | –
9 | O=c1ccc2ccc(OCc3cn([C@@H]4O[C@H](CO)[C@@H](O)[C@H]4O)nn3)cc2o1 | 10.6 (≈ 3.98 µg/mL) | 15.9 (≈ 5.97 µg/mL) | 26.6 (≈ 9.98 µg/mL) | 2.5 | viability at 48 h, 4.68 ug/ml [3]: 89%; IC50 (THP-1): > 400 µM; selectivity ratio [4]: 37.7; viability at 24 h, 4.68 ug/ml [5]: 100%; viability at 24 h, 9.36 ug/ml [6]: 91%; viability at 48 h, 9.36 ug/ml [7]: 86%; viability at 24 h, 18.72 ug/ml [8]: 89%; viability at 48 h, 18.72 ug/ml [9]: 84%; viability at 24 h, 37.48 ug/ml [10]: 86%; viability at 48 h, 37.48 ug/ml [11]: 63%; viability at 24 h, 75 ug/ml [12]: 68%; viability at 48 h, 75 ug/ml [13]: 59%; viability at 24 h, 150 ug/ml [14]: 60%; viability at 48 h, 150 ug/ml [15]: 55%
10 | O=c1cc(-c2ccccc2)c2ccc(-c3cn([C@@H]4O[C@H](CO)[C@@H](O)[C@H]4O)nn3)cc2o1 | 14.2 (≈ 5.98 µg/mL) | 18.9 (≈ 7.96 µg/mL) | 28.5 (≈ 12 µg/mL) | 2 | viability at 48 h, 4.68 ug/ml [3]: 96%; IC50 (THP-1): > 355 µM; selectivity ratio [4]: 25; viability at 24 h, 4.68 ug/ml [5]: 100%; viability at 24 h, 9.36 ug/ml [6]: 94%; viability at 48 h, 9.36 ug/ml [7]: 94%; viability at 24 h, 18.72 ug/ml [8]: 84%; viability at 48 h, 18.72 ug/ml [9]: 83%; viability at 24 h, 37.48 ug/ml [10]: 70%; viability at 48 h, 37.48 ug/ml [11]: 70%; viability at 24 h, 75 ug/ml [12]: 68%; viability at 48 h, 75 ug/ml [13]: 63%; viability at 24 h, 150 ug/ml [14]: 65%; viability at 48 h, 150 ug/ml [15]: 62%
11 | Cc1cc(=O)oc2cc(OCc3cn([C@@H]4O[C@H](COC(=O)c5ccccc5)[C@@H](OC(=O)c5ccccc5)[C@H]4OC(=O)c4ccccc4)nn3)ccc12 | 8.5 (≈ 5.96 µg/mL) | 11.4 (≈ 8 µg/mL) | 17.1 (≈ 12 µg/mL) | 2 | –
12 | Cc1cc(=O)oc2cc(-c3cn([C@@H]4O[C@H](COC(=O)c5ccccc5)[C@@H](OC(=O)c5ccccc5)[C@H]4OC(=O)c4ccccc4)nn3)c(Cl)cc12 | 14.2 (≈ 10 µg/mL) | 14.2 (≈ 10 µg/mL) | 25.5 (≈ 18 µg/mL) | 1.8 | –
13 | O=C(OC[C@H]1O[C@@H](n2cc(-c3ccc4ccc(=O)oc4c3)nn2)[C@H](OC(=O)c2ccccc2)[C@@H]1OC(=O)c1ccccc1)c1ccccc1 | 15.2 (≈ 10 µg/mL) | 30.4 (≈ 20 µg/mL) | 30.4 (≈ 20 µg/mL) | 2 | –
14 | Cc1cc(=O)oc2cc(OCc3cn([C@@H]4O[C@H](CO)[C@@H](O)[C@H]4O)nn3)c(Cl)cc12 | 18.9 (≈ 8.01 µg/mL) | 18.9 (≈ 8.01 µg/mL) | 37.7 (≈ 16 µg/mL) | 2 | –
15 | O=C(OC[C@H]1O[C@@H](n2cc(-c3ccc4c(-c5ccccc5)cc(=O)oc4c3)nn2)[C@H](OC(=O)c2ccccc2)[C@@H]1OC(=O)c1ccccc1)c1ccccc1 | 10.9 (≈ 8 µg/mL) | 13.6 (≈ 9.98 µg/mL) | 24.5 (≈ 18 µg/mL) | 2.25 | –
16 | Cc1cc(=O)oc2cc(OCc3cn([C@@H]4O[C@H](COC(=O)c5ccccc5)[C@@H](OC(=O)c5ccccc5)[C@H]4OC(=O)c4ccccc4)nn3)c(Cl)cc12 | 13.5 (≈ 9.94 µg/mL) | 20.4 (≈ 15 µg/mL) | 27.2 (≈ 20 µg/mL) | 2 | –
